Reference: ChEMBL document CHEMBL1123080, “Synthesis and antiviral activity of the carbocyclic analogues of (E)-5-(2-halovinyl)-2'-deoxyuridines and (E)-5-(2-halovinyl)-2'-deoxycytidines” (1985)
Converted amounts (≈) assume the structure as drawn.

Legend:
Type in all cases: functional
Human alphaherpesvirus 2 [1] = test: Minimum inhibitory concentration (MIC) required to reduce HSV-2 strain (Lyons) induced cytopathogenicity in primary rabbit kidney cell cultures
In short: (§1)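 Primary rabbit kidney cell cultures were infected with virus and treated with compound. The MIC is the concentration that reduces virus-induced cytopathogenicity by 50%. Cytotoxicity was scored as microscopically visible alteration of normal cell morphology, with 400 μg/mL the highest concentration tested.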

Human alphaherpesvirus 2 [2] = test: Minimum inhibitory concentration (MIC) required to reduce HSV-2 strain G induced cytopathogenicity in primary rabbit kidney cell cultures; in short: as §1
Human alphaherpesvirus 1 [3] = test: Minimum inhibitory concentration (MIC) required to reduce HSV-1 strain (F) induced cytopathogenicity in primary rabbit kidney cell cultures; in short: as §1
Human alphaherpesvirus 1 [4] = test: Minimum inhibitory concentration (MIC) required to reduce HSV-1 strain McIntyre induced cytopathogenicity in primary rabbit kidney cell cultures; in short: as §1
Human alphaherpesvirus 1 [5] = test: Minimum inhibitory concentration (MIC) required to reduce Herpes simplex virus (HSV-1) KOS strain induced cytopathogenicity in primary rabbit kidney cell cultures; in short: as §1
Human alphaherpesvirus 1 [6] = test: Minimum inhibitory concentration (MIC) required to reduce thymidine kinase deficient HSV-1 induced cytopathogenicity in primary rabbit kidney cell cultures
In short: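 The virus was a dThd kinase-deficient mutant of HSV-1 strain B2006, passaged several times in primary rabbit kidney cells. The MIC is the concentration that reduces cytopathogenicity by 50% in primary rabbit kidney cell cultures. Cytotoxicity was scored by microscopic cell morphology, up to 400 μg/mL.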

L1210 [7] = test: Minimum inhibitory concentration (MIC) required to inhibit proliferation of murine leukemia L1210 (TK-); details: Mus musculus
In short: (§2)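 Cell proliferation assay. Cultures were exposed to compound during their linear growth phase, and growth was monitored. The MIC is the concentration that inhibits cell proliferation by 50%.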

L1210 [8] = test: Minimum inhibitory concentration (MIC) required to inhibit proliferation of murine leukemia L1210 (wild type); details: Mus musculus; in short: as §2
Rattus norvegicus = organism: Rattus norvegicus; test: Minimum inhibitory concentration (MIC) required to inhibit proliferation of Novikoff rat hepatoma; in short: as §2
Homo sapiens = organism: Homo sapiens; test: Minimum inhibitory concentration (MIC) required to inhibit proliferation of human lymphoblast Raji; in short: as §2
[9] = test system: Vesicular stomatitis virus; test: Minimum inhibitory concentration (MIC) required to reduce vesicular stomatis virus induced cytopathogenicity in primary rabbit kidney cell cultures; in short: as §1
Mus musculus [10] = test: The survival rate was evaluated for its effect of systemic treatment on NMRI mice infected intraperitoneally with HSV-1 (KOS) when administered perorally
In short: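 Mice were infected intraperitoneally with HSV-1 (KOS). Compound was given at 100 mg/kg per day from day 0 to day 4 postinfection, as a 2 mg/mL suspension in water by gavage once daily. Survivors were counted at day 20 postinfection.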

Mus musculus [11] = organism: Mus musculus; test: The survival rate was evaluated for its effect of systemic treatment on hairless (hr/hr) mice infected intracutaneously with HSV-1 (KOS) at percent concentration of 0.3
Mus musculus [12] = organism: Mus musculus; test: The survival rate was evaluated for its effect of systemic treatment on hairless (hr/hr) mice infected intracutaneously with HSV-1 (KOS) at percent concentration of 1
Mus musculus [13] = organism: Mus musculus; test: The survival rate was evaluated for its effect of systemic treatment on hairless (hr/hr) mice infected intracutaneously with HSV-1 (KOS) at percent concentration of 3
Mus musculus [14] = test: The survival rate was evaluated for its effect of systemic treatment on NMRI mice infected intraperitoneally with HSV-1 (KOS) when administered intraperitoneally
In short: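 Mice were infected intraperitoneally with HSV-1 (KOS). Compound was given at 100 mg/kg per day from day 0 to day 4 postinfection, intraperitoneally, at 1 mg/mL in physiological saline with 10% propylene glycol, twice daily. Survivors were counted at day 20 postinfection.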

SMILES | MIC50 (Human alphaherpesvirus 2 [1]) [µg/mL] | MIC50 (Human alphaherpesvirus 2 [2]) [µg/mL] | MIC50 (Human alphaherpesvirus 1 [3]) [µg/mL] | MIC50 (Human alphaherpesvirus 1 [4]) [µg/mL] | MIC50 (Human alphaherpesvirus 1 [5]) [µg/mL] | MIC50 (Human alphaherpesvirus 1 [6]) [µg/mL] | MIC50 (L1210 [7]) [µg/mL] | MIC50 (L1210 [8]) [µg/mL] | MIC50 (Rattus norvegicus) [µg/mL] | MIC50 (Homo sapiens) [µg/mL] | MIC50 [9] [µg/mL] | Survival rate (Mus musculus [10]) | Survival rate (Mus musculus [11]) | Survival rate (Mus musculus [12]) | Survival rate (Mus musculus [13]) | Survival rate (Mus musculus [14])
O=c1[nH]c(=O)n(C2CC(O)C(CO)C2)cc1/C=C/I (stereo not drawn) | 7 (≈ 18.5 µM) | 2 (≈ 5.29 µM) | 0.1 (≈ 0.264 µM) | 0.07 (≈ 0.185 µM) | 0.07 (≈ 0.185 µM) | > 400 | > 200 | > 200 | > 200 | > 200 | > 400 |  |  |  |  | 
Nc1nc(=O)n(C2CC(O)C(CO)C2)cc1/C=C/Br (stereo not drawn) | 20 (≈ 60.6 µM) | 20 (≈ 60.6 µM) | 0.1 (≈ 0.303 µM) | 0.2 (≈ 0.606 µM) | 0.2 (≈ 0.606 µM) | > 400 |  |  |  |  | > 400 |  |  |  |  | 
O=c1[nH]c(=O)n([C@H]2C[C@H](O)[C@@H](CO)O2)cc1/C=C/I | 2 (≈ 5.26 µM) | 2 (≈ 5.26 µM) | 0.02 (≈ 0.0526 µM) | 0.02 (≈ 0.0526 µM) | 0.007 (≈ 0.0184 µM) | > 10 | 5.1 (≈ 13.4 µM) | 16.3 (≈ 42.9 µM) | 4.6 (≈ 12.1 µM) | 21.1 (≈ 55.5 µM) | > 400 |  |  |  |  | 
O=c1[nH]c(=O)n([C@@H]2C[C@H](CO)[C@@H](O)C2)cc1I | 20 (≈ 56.8 µM) | 40 (≈ 114 µM) | 0.2 (≈ 0.568 µM) | 0.2 (≈ 0.568 µM) | 0.2 (≈ 0.568 µM) | > 400 | > 200 | > 200 | 22.8 (≈ 64.7 µM) | > 200 | > 400 |  |  |  |  | 
NC1NC(=O)N([C@H]2C[C@H](O)[C@@H](CO)O2)C=C1/C=C/Br (stereo partly drawn) | 9 (≈ 26.9 µM) | 7 (≈ 20.9 µM) | 0.07 (≈ 0.209 µM) | 0.06 (≈ 0.18 µM) | 0.07 (≈ 0.209 µM) |  |  |  |  |  | > 400 |  |  |  |  | 
O=c1[nH]c(=O)n([C@H]2C[C@@H](CO)[C@H](O)C2)cc1/C=C/Br | 7 (≈ 21.1 µM) | 20 (≈ 60.4 µM) | 0.07 (≈ 0.211 µM) | 0.04 (≈ 0.121 µM) | 0.07 (≈ 0.211 µM) | > 400 | > 200 | > 200 | > 200 | > 200 | > 400 | 0 | 0 | 0 | 2 | 3
O=c1[nH]c(=O)n([C@H]2C[C@H](O)[C@@H](CO)O2)cc1I [IDOXURIDINE] | 0.2 (≈ 0.565 µM) | 0.7 (≈ 1.98 µM) | 0.2 (≈ 0.565 µM) | 0.2 (≈ 0.565 µM) | 0.2 (≈ 0.565 µM) | > 400 | > 500 | 35.6 (≈ 101 µM) | 5.5 (≈ 15.5 µM) | 4.7 (≈ 13.3 µM) | > 400 |  |  |  |  | 
